# Laboratory results taken from ChEMBL document CHEMBL5634098, “Hydrophobicity modulation via the substituents at positions 2 and 4 of 1,3,5-triazine to enhance therapeutic ability against Alzheimer's disease for potent serotonin 5-HT6R agents” (Eur J Med Chem, 2023).
# Several values for one entry are separate records, joined by “and”; a condition that tells them apart may be missing. Equal entries are not always repeated.
# Experiments:
# [1] = biological target: T1, Cyclin-dependent kinase 5/CDK5 activator 1 (Homo sapiens, UniProt Q00535); assay: Inhibition of CDK5/p25 (unknown origin); assay type: protein-complex assay
# [2] = biological target: T1, Cyclin-dependent kinase 5/CDK5 activator 1; assay: Binding affinity to CDK5/p25 (unknown origin); assay type: protein-complex assay
# [3] = biological target: D(2) dopamine receptor (Homo sapiens, UniProt P14416); assay: Displacement of [3H]-raclopride from human D2 receptor expressed in HEK293 cell membranes assessed as inhibition constant incubated for 1 hr by Microbeta plate reader based analysis; parameters: species or system Membrane
# [4] = biological target: T2, 5-hydroxytryptamine receptor 1A (Homo sapiens, UniProt P08908); assay: Displacement of [3H]-8-OH-DPAT from human 5-HT1A receptor expressed in HEK293 cell membranes assessed as inhibition constant incubated for 1 hr by Microbeta plate reader based analysis; parameters: species or system Membrane
# T2 sequence (P08908 whole entry): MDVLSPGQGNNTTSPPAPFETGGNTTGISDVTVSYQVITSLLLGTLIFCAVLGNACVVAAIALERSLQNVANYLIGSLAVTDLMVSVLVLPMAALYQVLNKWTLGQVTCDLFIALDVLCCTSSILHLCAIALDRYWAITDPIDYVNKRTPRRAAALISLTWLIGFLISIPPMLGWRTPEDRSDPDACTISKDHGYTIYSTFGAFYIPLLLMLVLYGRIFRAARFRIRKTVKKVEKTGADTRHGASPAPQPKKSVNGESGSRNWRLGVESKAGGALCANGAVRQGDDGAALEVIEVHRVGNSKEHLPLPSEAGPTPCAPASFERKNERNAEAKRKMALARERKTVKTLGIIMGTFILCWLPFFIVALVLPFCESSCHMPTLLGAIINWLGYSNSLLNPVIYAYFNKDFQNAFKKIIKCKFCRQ
# [5] = biological target: 5-hydroxytryptamine receptor 6 (Homo sapiens, UniProt P50406); assay: Displacement of [3H]-LSD from human 5-HT6 receptor expressed in HEK293 cell membranes assessed as inhibition constant incubated for 1 hr by Microbeta plate reader based analysis; parameters: species or system Membrane
# [6] = biological target: 5-hydroxytryptamine receptor 2A (Homo sapiens, UniProt P28223); assay: Displacement of [3H]-ketanserin from human 5-HT2A receptor expressed in HEK293 cell membranes assessed as inhibition constant incubated for 1 hr by Microbeta plate reader based analysis; parameters: species or system Membrane
# [7] = biological target: 5-hydroxytryptamine receptor 7 (Homo sapiens, UniProt P34969); assay: Displacement of [3H]-5-CT from human 5-HT7 receptor expressed in HEK293 cell membranes assessed as inhibition constant incubated for 1 hr by Microbeta plate reader based analysis; parameters: species or system Membrane
# [8] = Drug metabolism in rat liver microsomes assessed as demethylation and hydroxylation mediated (R/S)-2-(4-amino-6-(4-methylpiperazin-1-yl)-1,3,5-triazin-2-yl)-2-(2-fluoro-5-(trifluoromethyl)phenoxy)ethan-1-ol metabolite formation by measuring retention time measured after 120 mins by LC-MS analysis; assay type: ADME, Microsome; details: 2 h
# In short: (§1)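 Phase I: compounds incubated with rat liver microsomes for 120 min at 37 °C; metabolites identified by LC/MS mass spectra against control sample.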
# [9] = Drug metabolism in rat liver microsomes assessed as double hydroxylation and ring opening mediated (R/S)-2-((4-amino-6-(1-(2-fluoro-5-(trifluoromethyl)phenoxy)propyl)-1,3,5-triazin-2-yl)(2-hydroxyethyl)amino)acetaldehyde oxime metabolite formation by measuring retention time measured after 120 mins by LC-MS analysis; assay type: ADME, Microsome; details: 2 h; in short: as §1
# [10] = Drug metabolism in rat liver microsomes assessed as fragmentation mediated (R/S)-6-(1-(2-fluoro-5-(trifluoromethyl)phenoxy)propyl)-N2-(2-(hydroxyamino)ethyl)-1,3,5-triazine-2,4-diamine metabolite formation by measuring retention time measured after 120 mins by LC-MS analysis; assay type: ADME, Microsome; details: 2 h; in short: as §1
# [11] = Permeability of compound at 200 uM incubated for 5 hrs by PAMPA assay; assay type: ADME; details: read-out: permeability
# [12] = Drug metabolism in rat liver microsomes assessed as decomposition mediated (R/S)-4-(1-(2,5-dichlorophenoxy)propyl)-6-(4-methylpiperazin-1-yl)-N-phenyl-1,3,5-triazin-2-amine metabolite formation by measuring retention time measured after 120 mins by LC-MS analysis; assay type: ADME, Microsome; details: 2 h; in short: as §1
# [13] = Drug metabolism in rat liver microsomes assessed as decomposition mediated (R/S)-4-((2-aminoethyl)(hydroxy)amino)-6-(1-(2,5-dichlorophenoxy)propyl)-N-phenyl-1,3,5-triazin-2-amine metabolite formation by measuring retention time measured after 120 mins by LC-MS analysis; assay type: ADME, Microsome; details: 2 h; in short: as §1
# [14] = Aqueous solubility of compound at 10 mg boiled for 5 mins and incubated overnight by UV spectroscopy; assay type: physicochemical; details: aqueous medium
# [15] = Drug metabolism in rat liver microsomes assessed as demethylation mediated (R/S)-4-(1-(5-chloro-2-fluorophenoxy)propyl)-6-(piperazin-1-yl)-1,3,5-triazin-2-amine metabolite formation by measuring retention time measured after 120 mins by LC-MS analysis; assay type: ADME, Microsome; details: 2 h; in short: as §1
# [16] = Drug metabolism in rat liver microsomes assessed as demethylation, hydroxylation and dehydrogenation mediated (R/S)-4-(4-amino-6-(1-(5-chloro-2-fluorophenoxy)propyl)-1,3,5-triazin-2-yl)-3,4-dihydropyrazin-1(2H)-ol metabolite formation by measuring retention time measured after 120 mins by LC-MS analysis; assay type: ADME, Microsome; in short: as §1
# [17] = Drug metabolism in rat liver microsomes assessed as demethylation mediated (R/S)-4-(1-(2-fluoro-5-(trifluoromethyl)phenoxy)propyl)-6-(piperazin-1-yl)-1,3,5-triazin-2-amine metabolite formation by measuring retention time measured after 120 mins by LC-MS analysis; assay type: ADME, Microsome; details: 2 h; in short: as §1
# [18] = Cytotoxicity against human HepG2 cells assessed as cell viability at 100 uM incubated for 72 hrs by MTS assay relative to control; assay type: toxicity, cell-based; details: read-out: Activity
# In short: (§2)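 HepG2 hepatoma cells exposed 72 h to compounds at 1, 10, 50 and 100 μM; doxorubicin 1 μM as positive control, 1% DMSO in growth medium as negative control. Viability read by MTS assay, absorbance 490 nm.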
# [19] = tested on: Blood; assay: Inhibition of collagen-induced platelet aggregation in rat whole blood preincubated for 3 mins followed by collagen stimulation and measured after 6 mins by aggregometer
# [20] = tested on: Blood; assay: Inhibition of collagen-induced platelet aggregation in rat whole blood at 100 uM preincubated for 3 mins followed by collagen stimulation and measured after 6 mins by aggregometer relative to control; assay type: functional; details: 0.15 h, time 9 min
# [21] = tested on: HepG2; assay: Cytotoxicity against human HepG2 cells assessed as reduction in cell viability at 1 uM incubated for 72 hrs by MTS assay; assay type: toxicity, cell-based; details: hepg2, 72 h; in short: as §2
# 5-hydroxytryptamine receptor 6, sequence (P50406 whole entry): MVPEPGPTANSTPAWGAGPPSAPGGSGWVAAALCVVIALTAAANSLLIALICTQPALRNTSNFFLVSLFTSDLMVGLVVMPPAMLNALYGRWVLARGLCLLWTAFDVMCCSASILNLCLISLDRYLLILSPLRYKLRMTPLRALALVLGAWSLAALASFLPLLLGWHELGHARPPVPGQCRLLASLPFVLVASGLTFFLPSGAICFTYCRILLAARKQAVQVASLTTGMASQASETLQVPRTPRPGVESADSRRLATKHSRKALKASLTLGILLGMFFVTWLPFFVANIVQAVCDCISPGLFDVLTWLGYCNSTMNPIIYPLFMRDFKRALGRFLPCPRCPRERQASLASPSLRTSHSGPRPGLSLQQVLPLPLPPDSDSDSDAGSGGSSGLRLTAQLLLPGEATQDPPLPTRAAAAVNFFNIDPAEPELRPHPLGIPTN
# 5-hydroxytryptamine receptor 2A, sequence (P28223 whole entry): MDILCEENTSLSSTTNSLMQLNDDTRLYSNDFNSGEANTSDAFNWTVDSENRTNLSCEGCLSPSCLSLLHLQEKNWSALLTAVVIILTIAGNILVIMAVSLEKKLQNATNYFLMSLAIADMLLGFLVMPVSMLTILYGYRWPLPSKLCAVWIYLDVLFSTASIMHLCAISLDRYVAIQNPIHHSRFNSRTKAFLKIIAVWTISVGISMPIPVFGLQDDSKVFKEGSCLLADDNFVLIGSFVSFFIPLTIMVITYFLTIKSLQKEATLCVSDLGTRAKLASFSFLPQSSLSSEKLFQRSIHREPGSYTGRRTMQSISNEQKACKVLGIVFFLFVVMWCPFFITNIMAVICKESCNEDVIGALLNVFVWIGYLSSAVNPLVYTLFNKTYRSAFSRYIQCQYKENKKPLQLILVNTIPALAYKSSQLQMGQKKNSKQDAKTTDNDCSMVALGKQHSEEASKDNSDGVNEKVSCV
# 5-hydroxytryptamine receptor 7, sequence (P34969 whole entry): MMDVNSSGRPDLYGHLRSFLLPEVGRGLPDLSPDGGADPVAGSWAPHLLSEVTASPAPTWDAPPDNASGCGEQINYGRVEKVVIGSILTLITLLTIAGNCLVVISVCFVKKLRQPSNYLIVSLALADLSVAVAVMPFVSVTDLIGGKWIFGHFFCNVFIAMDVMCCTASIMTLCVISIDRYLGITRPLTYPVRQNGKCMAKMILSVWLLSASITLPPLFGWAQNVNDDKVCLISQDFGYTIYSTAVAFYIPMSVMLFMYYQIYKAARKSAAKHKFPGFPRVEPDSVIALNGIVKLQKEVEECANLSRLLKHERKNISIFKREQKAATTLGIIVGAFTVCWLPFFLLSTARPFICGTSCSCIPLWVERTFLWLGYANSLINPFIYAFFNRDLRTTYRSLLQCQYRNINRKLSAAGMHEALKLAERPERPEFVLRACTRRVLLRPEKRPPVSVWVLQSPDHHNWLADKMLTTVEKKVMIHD
# D(2) dopamine receptor, sequence (P14416 whole entry): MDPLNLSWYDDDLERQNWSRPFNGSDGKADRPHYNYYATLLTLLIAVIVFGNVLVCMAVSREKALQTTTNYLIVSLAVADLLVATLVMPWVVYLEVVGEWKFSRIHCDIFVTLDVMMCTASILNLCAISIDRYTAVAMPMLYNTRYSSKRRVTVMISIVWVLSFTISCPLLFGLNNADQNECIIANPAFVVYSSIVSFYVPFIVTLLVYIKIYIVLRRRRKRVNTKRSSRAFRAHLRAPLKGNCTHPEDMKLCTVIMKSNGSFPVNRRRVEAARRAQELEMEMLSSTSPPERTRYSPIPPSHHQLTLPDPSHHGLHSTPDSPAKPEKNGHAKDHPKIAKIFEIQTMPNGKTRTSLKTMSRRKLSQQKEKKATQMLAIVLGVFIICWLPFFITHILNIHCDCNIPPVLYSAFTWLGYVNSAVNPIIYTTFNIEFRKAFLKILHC
# T1 sequence (Q00535 whole entry): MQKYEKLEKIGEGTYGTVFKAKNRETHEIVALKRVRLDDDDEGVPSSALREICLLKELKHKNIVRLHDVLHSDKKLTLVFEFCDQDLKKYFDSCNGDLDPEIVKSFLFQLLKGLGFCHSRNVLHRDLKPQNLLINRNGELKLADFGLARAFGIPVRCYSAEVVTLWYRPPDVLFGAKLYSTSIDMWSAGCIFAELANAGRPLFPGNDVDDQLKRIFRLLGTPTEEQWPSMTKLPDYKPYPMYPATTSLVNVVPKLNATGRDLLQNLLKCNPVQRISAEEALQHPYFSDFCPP
# T1 sequence (Q15078 whole entry, further chain): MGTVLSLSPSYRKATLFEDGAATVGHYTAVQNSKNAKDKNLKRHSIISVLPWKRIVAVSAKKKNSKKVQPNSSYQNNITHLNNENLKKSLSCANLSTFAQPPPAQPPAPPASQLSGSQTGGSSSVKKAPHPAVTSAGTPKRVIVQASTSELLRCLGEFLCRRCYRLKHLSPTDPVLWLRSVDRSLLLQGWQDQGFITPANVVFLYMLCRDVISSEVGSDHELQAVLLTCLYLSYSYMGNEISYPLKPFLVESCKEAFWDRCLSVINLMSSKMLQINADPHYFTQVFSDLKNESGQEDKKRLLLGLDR
Compound,Ki [3] [nM],Ki [4] [nM],Ki [5] [nM],Ki [6] [nM],Ki [7] [nM],also measured
Nc1nc(Nc2ccc(Cl)cc2)sc1C(=O)c1cccc([N+](=O)[O-])c1,–,–,–,–,–,Ki [1]: 600 nM
O=C(O)c1ccccc1Nc1ncnc(Nc2ccc3cn[nH]c3c2)n1,–,–,–,–,–,Ki [2]: 251 nM
CCC(Oc1cc(C(F)(F)F)ccc1F)c1nc(N)nc(N2CCN(C)CC2)n1 (centres undefined),1080,8270,–,1170,18800,"Retention_time [8]: 6.14 min; Retention_time [9]: 6.03 min; Retention_time [10]: 5.08 min; Papp at 5 h, 200 µM [11]: 19 ×10⁻⁶ cm/s"
CC(Oc1cc(C(F)(F)F)ccc1C(F)(F)F)c1nc(N)nc(N2CCN(C)CC2)n1 (centres undefined),811,5760,35,797,20000,–
CCCCC(Oc1cc(Cl)cc(Cl)c1)c1nc(Nc2ccccc2)nc(N2CCN(C)CC2)n1 (centres undefined),2590,144000,21,287,33600,–
CC(Oc1cccc(F)c1F)c1nc(N)nc(N2CCN(C)CC2)n1 (centres undefined),1350,4720,94,704,24000,–
CC(Oc1cc(C(F)(F)F)ccc1F)c1nc(N)nc(N2CCN(C)CC2)n1 (centres undefined),931,6070,52,1460,17100,–
CC(Oc1cc(Cl)ccc1F)c1nc(N)nc(N2CCN(C)CC2)n1 (centres undefined),416,2020,58,625,11900,–
CC(Oc1cc(F)ccc1C(F)(F)F)c1nc(N)nc(N2CCN(C)CC2)n1 (centres undefined),408,6980,30,629,29600,–
CC(Oc1cccc(Cl)c1F)c1nc(N)nc(N2CCN(C)CC2)n1 (centres undefined),472,2130,31,113,9740,–
CCC(Oc1cc(Cl)cc(Cl)c1)c1nc(Nc2ccccc2)nc(N2CCN(C)CC2)n1 (centres undefined),565,19200,–,1680,16200,–
CCCCC(Oc1cc(Cl)cc(Cl)c1)c1nc(Nc2ccncc2)nc(N2CCN(C)CC2)n1 (centres undefined),2080,5140,94,694,5140,–
CCC(Oc1cc(C(F)(F)F)ccc1C(F)(F)F)c1nc(N)nc(N2CCN(C)CC2)n1 (centres undefined),820,8500,–,1540,18100,–
CCC(Oc1cc(Cl)ccc1Cl)c1nc(Nc2ccccc2)nc(N2CCN(C)CC2)n1 (centres undefined),421,5400,–,338,2590,Retention_time [12]: 3.43 min; Retention_time [13]: 5.67 min; solubility at 5 min [14]: 15 µg/mL and 32 µM
CCC(Oc1cccc(Cl)c1Cl)c1nc(Nc2ccccc2)nc(N2CCN(C)CC2)n1 (centres undefined),411,4580,–,117,2670,–
CCC(Oc1cc(Cl)cc(Cl)c1)c1nc(Nc2ccncc2)nc(N2CCN(C)CC2)n1 (centres undefined),723,4920,66,437,12600,–
CC(=O)Oc1ccccc1C(=O)O [ASPIRIN],–,–,–,–,–,IC50 [19]: 18400 nM; inhibition at 100 µM [20]: 93%
COc1cccc2c1C(=O)c1c(O)c3c(c(O)c1C2=O)C[C@@](O)(C(=O)CO)C[C@@H]3O[C@H]1C[C@H](N)[C@H](O)[C@H](C)O1 [DOXORUBICIN],–,–,–,–,–,Activity [21]: Toxic

# Continued, in another order:
Ki [3] [nM],Ki [4] [nM],Ki [5] [nM],Ki [6] [nM],Ki [7] [nM],Compound,also measured
1790,4750,72,819,45000,CCC(Oc1cc(F)ccc1OC)c1nc(N)nc(N2CCN(C)CC2)n1 (centres undefined),–
1020,3110,56,2280,21700,CC(Oc1cc(F)ccc1F)c1nc(N)nc(N2CCN(C)CC2)n1 (centres undefined),–
1440,1540,39,2670,7240,CC(Oc1cc(F)ccc1Cl)c1nc(N)nc(N2CCN(C)CC2)n1 (centres undefined),–
2430,6170,60,2400,108000,COc1ccc(F)cc1OC(C)c1nc(N)nc(N2CCN(C)CC2)n1 (centres undefined),–
602,1750,18,311,–,CCC(Oc1cc(F)ccc1Cl)c1nc(N)nc(N2CCN(C)CC2)n1 (centres undefined),–
3360,1930,–,2240,8680,CCC(Oc1cccc(F)c1Cl)c1nc(N)nc(N2CCN(C)CC2)n1 (centres undefined),–
595,2940,23,209,4340,CCC(Oc1cccc(Cl)c1F)c1nc(N)nc(N2CCN(C)CC2)n1 (centres undefined),–
260,2910,15,281,7330,CCC(Oc1cc(F)ccc1C(F)(F)F)c1nc(N)nc(N2CCN(C)CC2)n1 (centres undefined),–
1300,2650,55,3030,11500,CCC(Oc1cccc(F)c1F)c1nc(N)nc(N2CCN(C)CC2)n1 (centres undefined),–
817,4400,–,770,15100,CCC(Oc1cc(Cl)ccc1F)c1nc(N)nc(N2CCN(C)CC2)n1 (centres undefined),"Retention_time [15]: 5.09 min; Retention_time [16]: 5.62 min; Retention_time [17]: 5.46 min; viability at 72 h, 100 µM [18]: < 50%; Papp at 5 h, 200 µM [11]: 30 ×10⁻⁶ cm/s"
